# Screening results as filed in PubChem BioAssay.
# The list is not random: actives were taken first. Their share in the collection is about 1.9%.
# M4 antag = human M4 muscarinic receptor antagonists, primary screen, CHO cells, Fluo-8 calcium fluorescence; inhibition, % at 3 µM; actives 0.73% (n = 360,000); Muscarinic acetylcholine receptor M4 (Homo sapiens), P08173; CHO-hM4 cells, ACh EC80;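 active = inhibition above its plate's cutoff, the mean inhibition of sample wells plus 3 SD, cut at about 27% in these data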
# M4 PAM = human M4 muscarinic receptor positive allosteric modulators, primary screen, CHO-K1 cells, Fluo-8 calcium fluorescence | CHO-K1 hM4/Gqi5, ACh EC20; 0% = ACh EC20, 100% = maximal ACh | AID 624126, 2012 | Muscarinic acetylcholine receptor M4 (Homo sapiens), P08173 | activation, % at 3 µM | actives 0.4% (n = 360,000);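 active = activation above its plate's cutoff, the mean activation of sample wells plus 3 SD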
# CHRM5 PAM = human M5 muscarinic receptor positive allosteric modulators, primary screen, CHO-K1 cells, Fluo-8 calcium fluorescence | Muscarinic acetylcholine receptor M5 (Homo sapiens), P08912 | CHO-K1 hM5, ACh EC20 PAM; 0% = ACh EC20, 100% = ACh EC100 | activation, % at 3 µM | actives 0.3% (n = 360,000) | AID 624038, 2012;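 active = activation above the run cutoff, the mean activation of all test compounds plus 3 SD, cut at about 18% in these data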
# Target sequence (P08912 whole entry, looked up): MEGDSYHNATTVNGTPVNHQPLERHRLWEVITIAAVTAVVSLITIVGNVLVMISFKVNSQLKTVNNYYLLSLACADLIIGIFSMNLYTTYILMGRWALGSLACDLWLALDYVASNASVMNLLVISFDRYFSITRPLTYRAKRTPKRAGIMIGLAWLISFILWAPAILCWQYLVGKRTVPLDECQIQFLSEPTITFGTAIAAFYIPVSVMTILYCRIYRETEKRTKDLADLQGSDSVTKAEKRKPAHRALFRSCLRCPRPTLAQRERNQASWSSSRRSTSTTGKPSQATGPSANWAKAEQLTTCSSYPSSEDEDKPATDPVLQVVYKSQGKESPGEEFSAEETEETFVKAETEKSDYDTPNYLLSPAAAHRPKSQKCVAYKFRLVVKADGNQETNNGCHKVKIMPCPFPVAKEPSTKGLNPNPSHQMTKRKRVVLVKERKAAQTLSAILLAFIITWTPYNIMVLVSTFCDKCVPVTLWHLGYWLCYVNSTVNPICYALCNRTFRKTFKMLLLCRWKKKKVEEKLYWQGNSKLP
#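 Test system: CHO-K1 hM5 cells / Doses: single-point, 3 µM nominal / Times: Post-acetylcholine fluorescence recording 140 s / Technique: Fluo-8 calcium fluorescence / Measure: Max/basal fluorescence ratio as % of EC20–EC100 ACh window / Benchmarks: low control EC20 acetylcholine (0%), high control EC100 acetylcholine (100%) / Replicates: one well per compound, no replicates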
# M4 ag = human M4 muscarinic receptor agonists, primary screen, CHO-K1 cells, Fluo-8 calcium fluorescence; CHO-K1 hM4/Gqi5; vehicle 0%, full acetylcholine response 100%; activation, % at 3 µM; actives 0.14% (n = 360,000); AID 624127, 2012;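 active = activation above the run mean over all test wells plus 3 SD, cut at about 32% in these data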;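 note: peak over basal fluorescence ratio per well then scaled between controls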
# CHRM5 agonist = human M5 muscarinic receptor agonists, primary screen, CHO-K1 cells, Fluo-8 calcium fluorescence | Muscarinic acetylcholine receptor M5 (Homo sapiens), P08912 | CHO-K1 hM5 cells; 0% DMSO wells, 100% maximal acetylcholine response | activation, % at 3 µM | actives 0.19% (n = 360,000) | AID 624037, 2012;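 active = activation above the run's mean over test compounds plus 3 SD, cut at about 23% in these data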;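 note: signal is peak over basal fluorescence ratio across the kinetic read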
# M5 antag = human M5 muscarinic receptor antagonists, primary screen, CHO cells, Fluo-8 calcium fluorescence. CHO-hM5 cells, ACh EC80. inhibition, % at 3 µM. Muscarinic acetylcholine receptor M5 (Homo sapiens), P08912. actives 0.59% (n = 360,000). AID 624040, 2012;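 active = inhibition above a per-plate cutoff, the mean of that plate's test compounds plus 3 SD, cut at about 27% in these data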
# A number is an active result; – = inactive.
SMILES,M4 antag,M4 PAM,CHRM5 PAM,M4 ag,CHRM5 agonist,M5 antag
CCOC(=O)N1CCN(c2ncc(C(F)(F)F)cc2Cl)CC1,–,23,–,–,–,–
Cc1[nH]nc(-c2ccc(OCc3cnn(-c4ccccc4)c3)cc2O)c1Oc1ccccc1F,–,24,–,–,–,–
CC(C)c1ccc(NS(=O)(=O)c2ccc(N3C(=O)CCC3=O)cc2)cc1,–,–,–,–,–,27
COc1cccc(CNC(=O)C2Cc3cc(S(=O)(=O)N4CCCC4)ccc3N2C(C)=O)c1OC (stereo unspecified),–,17,–,–,–,–
Cc1ccc(NS(=O)(=O)c2ccc(C(=O)N3CCC3)cc2)cc1,–,–,–,–,–,–
CCCCOc1cccc(C2C(C(=O)c3cccs3)=C(O)C(=O)N2Cc2cccnc2)c1 (stereo unspecified),–,–,–,–,–,–
CN1C(=O)c2ccc(N3CCCC3)cc2C1=O,–,–,–,–,–,–
Cc1onc(-c2ccccc2)c1C(=O)NNC(=S)NC(=O)c1ccc2c(c1)OCO2,–,–,–,70,–,–
CCn1cc(C(=O)N[C@@H](CCSC)C(=O)NCCO)c(=O)c2cc3c(cc21)OCO3,–,–,–,–,–,–
CCOc1cccc(-c2c(C(=O)N/N=C/c3cccs3)nnn2-c2nonc2N)c1,–,–,28,–,28,–
COc1ccc(NC(=S)N(CCCN2CCCCC2)Cc2cccs2)cc1,40,–,–,–,–,–
Cc1cc(C)cc(-n2c(=O)c3sccc3n(CC(=O)NCc3ccco3)c2=O)c1,–,–,22,–,–,–
CCC(C)[C@H](NC(=O)N1CC(=O)Nc2ccccc21)C(=O)N1CCC[C@H]1C(=O)O (stereo partly specified),101,–,–,–,–,–
CCOC(=O)N1CCN(c2ccnc3cc(Cl)ccc23)CC1,77,–,–,–,–,–
CCN1CCN(c2ncnc3c2nnn3Cc2ccccc2)CC1,–,–,–,–,–,–
Cc1cc(CN(C)C(=O)c2cc(COc3ccc4ncccc4c3)on2)on1,–,–,–,–,–,–
c1ccc(Nc2cccc3ccccc23)cc1,–,–,–,–,–,–
COc1ccc(NC(=O)CSc2nnc(NC(=O)c3ccco3)s2)cc1,–,–,–,–,–,–
CCN(CC)c1ccc(/C=C(/C#N)c2nc3ccccc3[nH]2)c(OC(C)C)c1,–,–,–,57,–,–
CC(=O)Nc1ccc(S(=O)(=O)N2CCCC2C(=O)Nc2ccc(F)cc2)cc1 (stereo unspecified),–,–,–,–,–,–
Cc1ccc(-n2nc3ccc(N)cc3n2)cc1Cl,–,–,–,–,–,–
CCC(Cc1ccccc1)NS(=O)(=O)c1c(C)nc2scc(C)n2c1=O (stereo unspecified),–,–,–,–,–,–
O=C(Nc1nc(-c2ccccc2)cs1)c1ccco1,–,–,–,–,–,–
S=c1[nH]nc(Cn2cnc3ccccc32)n1-c1ccccc1Cl,–,–,–,–,–,–
O=C(NC(=S)NC1C2CC3CC(C2)CC1C3)c1ccccc1 (stereo unspecified),–,–,–,–,–,–
SMILES,M4 antag,M4 PAM,CHRM5 PAM,M4 ag,CHRM5 agonist,M5 antag
CCCCN(C(=O)c1ccc2c(c1)S(=O)(=O)N=C1CCCCCN12)c1c(N)n(CC(C)C)c(=O)[nH]c1=O,–,–,–,–,–,–
Cc1ccc(C(C(=O)NCc2ccc(F)cc2)N(Cc2ccco2)C(=O)c2snc(C(N)=O)c2N)o1 (stereo unspecified),–,–,–,–,–,–
O=C(c1cc(COc2ccc3ncccc3c2)on1)N1CCCC1,–,–,–,–,–,–
O=C(C[n+]1ccccc1)Nc1ccccc1C(=O)O,–,–,–,–,–,–
Nc1ccc2nc(CCc3ccccc3)[nH]c2c1,–,–,–,–,–,–
O=C(COC(=O)c1ccc2ncsc2c1)NCc1ccccc1Cl,–,–,–,–,–,–
COCCNCCOc1ccccc1-c1ccccc1,–,–,19,–,–,–
Cc1cc([N+](=O)[O-])nn1CCC(=O)Nc1nccs1,–,–,18,–,–,–
O=C(CN(Cc1ccco1)C(=O)c1cc(=O)[nH]c2ccccc12)Nc1ccccc1C(F)(F)F,–,–,–,–,–,–
NC(=O)c1ccsc1NC(=O)COC(=O)Cc1cccc2ccccc12,61,–,–,–,–,55
O=C(N1CCCC1)C12CCC3CC(CC(C3)C1)C2,–,–,19,–,–,–
Clc1cccc(CN2CCSCC2)c1Cl,–,–,–,–,–,–
